# How the values were obtained:
# Type in all cases: physicochemical
# [1] = Distribution coefficient was measured at an aqueous phase buffered at pH 7.4 and octanol; conditions: octanol/water
# Summary of the method: (§1)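 Spectrophotometric partition: ligands at about 0.1 mM in 20 mM Tris-HCl pH 7.4 shaken overnight with octan-1-ol at 25 °C. Octanol volume chosen to lower aqueous absorbance by 30–70%; three preparations used. Aqueous spectra read at 250–350 nm for free ligands and 350–600 for iron(III) complexes, the complexes formed with over 10-fold ligand excess over iron(III).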
# [2] = Distribution coefficient and iron(III) complex was measured at an aqueous phase buffered at pH 7.4 and octanol; conditions: octanol/water; summary of the method: as §1
# [3] = pKa values was measured by spectrophotometric method
# [4] = pKa values were measured by spectrophotometric method
Structure (SMILES),Distribution coefficient [1],Distribution coefficient [2],pKa [3],pKa [4]
CC(C)n1cccc(O)c1=O,6.17,234,,
O=C(Cn1cccc(O)c1=O)NCCN(CCNC(=O)Cn1cccc(O)c1=O)CCNC(=O)Cn1cccc(O)c1=O,0.025,0.008,8.7,
CNC(=O)Cn1cccc(O)c1=O,0.07,0.001,,
CC(C)NC(=O)Cn1cccc(O)c1=O,0.46,0.11,,
CCNC(=O)Cn1cccc(O)c1=O,0.18,0.035,,
CCCCNC(=O)Cn1cccc(O)c1=O,2.12,3.74,,
CC(=O)N(O)CCCCCNC(=O)CCC(=O)N(O)CCCCCNC(=O)CCC(=O)N(O)CCCCCN [DEFEROXAMINE],0.07,0.03,,
CCCNC(=O)Cn1cccc(O)c1=O,0.57,0.35,8.75,
Cn1cccc(O)c1=O,0.6,0.12,,
CCCCn1cccc(O)c1=O,16,> 1000,,
CCCn1cccc(O)c1=O,4.92,24.6,,
CCn1cccc(O)c1=O,1.57,1.67,,8.99

# Reference: ChEMBL document CHEMBL1124801, “Novel 3-hydroxy-2(1H)-pyridinones. Synthesis, iron(III)-chelating properties, and biological activity” (J Med Chem, 1990)
